Assay results: article PMC8721857 (Oncology Letters, 2021)

Assays:
A2780 cells = assay: Colony formation assay, A2780; assay type: cell-based
How it was run: (§1)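 A2780 (1×10^3) or A2780cis (2×10^3) cells were seeded per 3.5-cm dish and grown 24 h. They were exposed 72 h to test compound or cisplatin at 1X or 2X IC50, then PBS-washed. Fresh medium followed for 5 days at 37°C. Staining was 0.5% crystal violet in 25% methanol, 10 min RT. Clusters of ≥50 cells were counted by microscope. Colonies expressed as % of control.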

A2780cis cells = assay: Colony formation assay, A2780cis; assay type: cell-based
How it was run: as §1

[1] = IC50 and 2X IC50 concentrations, 72 h treatment, vs control

N.N.[Cl][Pt][Cl] [cisplatin]
colony formation (A2780 cells; [1]): almost completely inhibited
cells per colony after treatment (unable to divide) (A2780 cells; colony formation assay): 3–5 cells/colony
colony formation (A2780cis cells; [1]): almost completely inhibited
cells per colony after treatment (unable to divide) (A2780cis cells; colony formation assay): 3–5 cells/colony
